Measurements from ChEMBL document CHEMBL1124882, “Synthesis and evaluation of 1,2,2-tris(sulfonyl)hydrazines as antineoplastic and trypanocidal agents” (1990).

Columns and labels:
L1210 [1] = assay: (§1) Percentage of mice survived after 60 days of treatment with the compound was determined.; type: functional, Mus musculus; set-up: concentration or dose not given beside the values
In short: (§2)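 Mice implanted ip with 10⁶ L1210 leukemia cells (also P388 leukemia and Sarcoma 180); drug given ip in DMSO (≤0.025 mL) once daily for 6 consecutive days from 24 h after implantation, or as single dose; groups of five; vehicle controls. %T/C = mean survival treated/control ×100, excluding 60-day survivors, which are reported separately; weight change from onset to end of therapy used as toxicity.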

L1210 [2] = assay: Evaluated for average percent change in body weight from onset to termination of therapy against L1210 Leukemia cells in mice after 60 mg/kg dose administration.; type: functional, Mus musculus
In short: (§3)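 Recipient mice each received 0.1 mL of suspension containing 10⁶ L1210 cells. The line was kept in RPMI 1640 with 10% FBS and was re-passaged i.p. in CD2F1 donor mice every 8 weeks. Drug was given i.p. in DMSO (≤0.025 mL) once daily for 6 consecutive days, starting 24 h after implantation. Groups held 5–10 mice, with vehicle controls. Value is average % body-weight change from onset to end of therapy.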

L1210 [3] = assay: Evaluated for average percent change in body weight from onset to termination of therapy against L1210 Leukemia cells in mice after 150 mg/kg dose administration.; type: functional, Mus musculus; in short: as §3
L1210 [4] = assay: Average survival time of treated group / control group x(100) was determined.; type: functional, Mus musculus; in short: as §2
L1210 [5] = assay: Evaluated for average percent change in body weight from onset to termination of therapy against L1210 Leukemia cells in mice after 40 mg/kg dose administration.; type: functional, Mus musculus; in short: as §3
L1210 [6] = assay: Evaluated for average percent change in body weight from onset to termination of therapy against L1210 Leukemia cells in mice after 100 mg/kg dose administration.; type: functional, Mus musculus; in short: as §3
L1210 [7] = assay: Evaluated for average percent change in body weight from onset to termination of therapy against L1210 Leukemia cells in mice after 15 mg/kg dose administration.; type: functional, Mus musculus
In short: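 Mice were implanted with 10⁶ L1210 cells in 0.1 mL, from a line kept in culture and passaged in CD2F1 donor mice. A single i.p. dose was given in DMSO (≤0.025 mL). Groups held 5–10 mice, with vehicle-treated tumor-bearing controls. Read-out is average percent body-weight change from onset to termination of therapy, used as the toxicity index.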

L1210 [8] = assay: Evaluated for average percent change in body weight from onset to termination of therapy against L1210 Leukemia cells in mice after 200 mg/kg dose administration.; type: functional, Mus musculus; in short: as §3
Mus musculus [9] = species: Mus musculus; assay: Effect of aging of compound on the activity after 0 min; type: functional
In short: (§4)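 Compound, 1 M stock in DMSO, diluted 100 µL into 9.9 mL 200 mM potassium phosphate pH 7.6 at 37 °C; aliquots taken at timed intervals and injected ip (20 µL/g, effective initial dose 0.2 mmol/kg) into female CD-1 mice infected ip with 10⁶ T. rhodesiense Y Tat 1.1, 3 days post-infection; 3–4 mice/group; read-out days survived beyond vehicle controls.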

Mus musculus [10] = species: Mus musculus; assay: as §1; type: functional; in short: as §2
Mus musculus [11] = species: Mus musculus; assay: Effect of aging of compound on the activity after 100 min; type: functional; in short: as §4
Mus musculus [12] = species: Mus musculus; assay: Effect of aging of compound on the activity after 200 min; type: functional; in short: as §4

Structure (SMILES) | Survival (L1210 [1]) | Change in weight (L1210 [3]) | T/C (L1210 [4]) | further results
CS(=O)(=O)N(CCCl)N(S(C)(=O)=O)S(C)(=O)=O | 100% | – | – | Change in weight (L1210 [2]): -7.2%
CS(=O)(=O)N(N(CCCl)S(=O)(=O)c1ccccc1)S(C)(=O)=O | 40% | 0.5% | – | –
Cc1ccc(S(=O)(=O)N(CCCl)N(S(C)(=O)=O)S(C)(=O)=O)cc1 | 60% | -12% | 210% | –
CN(NS(C)(=O)=O)S(C)(=O)=O | 0% | – | 180% | Change in weight (L1210 [5]): -5.8%
CS(=O)(=O)OCCN(N(S(C)(=O)=O)S(C)(=O)=O)S(C)(=O)=O | 0% | – | – | Change in weight (L1210 [6]): -4.2%
CS(=O)(=O)NN(CCCl)S(C)(=O)=O [VPN-4090CE] | 40% | – | 130% | Change in weight (L1210 [7]): -3.3%
CS(=O)(=O)N(CCBr)N(S(C)(=O)=O)S(C)(=O)=O | 0% | -2% | – | –
CS(=O)(=O)N(N(CCCl)S(=O)(=O)c1ccc(Cl)cc1)S(C)(=O)=O | 60% | – | – | Change in weight (L1210 [8]): -3.4%
CS(=O)(=O)N(N(CCCl)S(=O)(=O)c1ccc(Br)cc1)S(C)(=O)=O | 60% | 0.9% | – | –
COc1ccc(S(=O)(=O)N(CCCl)N(S(C)(=O)=O)S(C)(=O)=O)cc1 | 100% | – | – | Change in weight (L1210 [8]): 5.9%
CN(N(S(C)(=O)=O)S(C)(=O)=O)S(C)(=O)=O | – | -7.7% | – | Mean increase in survival (Mus musculus [9]): 6.3 days; Survival (Mus musculus [10]): 0%; Mean increase in survival (Mus musculus [11]): 3.7 days; Mean increase in survival (Mus musculus [12]): 1.2 days
CS(=O)(=O)N(CCI)N(S(C)(=O)=O)S(C)(=O)=O | 0% | 8% | 110% | –
